Measurements as given in ChEMBL document CHEMBL1143724, “4-Amino-5-vinyl-3(2H)-pyridazinones and analogues as potent antinociceptive agents: Synthesis, SARs, and preliminary studies on the mechanism of action” (Bioorg Med Chem, 2007).

What was measured:
[1] = target: Delta-type opioid receptor (Homo sapiens, UniProt P41143); test: Binding affinity to delta opioid receptor
Mu-type opioid receptor = Mu-type opioid receptor (Homo sapiens, UniProt P35372); test: Binding affinity to mu opioid receptor
[2] = target: Kappa-type opioid receptor (Homo sapiens, UniProt P41145); test: Binding affinity to kappa opioid receptor
Mus musculus = test: Antinociceptive effect in sc dosed CD1 mouse; format: functional
Outline: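 Acetic acid abdominal constriction test, with compounds given sc 30 min before acetic acid. Writhes counted over 10 min. A response was scored as protected if below 3 SD of the control mean. Six to 8 mice per dose, at least 18 per experiment.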

Sequence of Delta-type opioid receptor (P41143 whole entry): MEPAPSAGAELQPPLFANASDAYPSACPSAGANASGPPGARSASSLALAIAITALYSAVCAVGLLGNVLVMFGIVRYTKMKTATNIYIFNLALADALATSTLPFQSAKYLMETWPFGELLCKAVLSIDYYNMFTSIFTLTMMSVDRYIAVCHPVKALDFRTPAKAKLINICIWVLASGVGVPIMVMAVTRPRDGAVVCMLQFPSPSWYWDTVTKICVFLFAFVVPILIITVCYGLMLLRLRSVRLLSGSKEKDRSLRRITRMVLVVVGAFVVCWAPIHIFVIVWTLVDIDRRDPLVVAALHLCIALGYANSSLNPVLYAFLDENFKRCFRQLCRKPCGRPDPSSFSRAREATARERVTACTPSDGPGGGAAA
Sequence of Mu-type opioid receptor (P35372 whole entry): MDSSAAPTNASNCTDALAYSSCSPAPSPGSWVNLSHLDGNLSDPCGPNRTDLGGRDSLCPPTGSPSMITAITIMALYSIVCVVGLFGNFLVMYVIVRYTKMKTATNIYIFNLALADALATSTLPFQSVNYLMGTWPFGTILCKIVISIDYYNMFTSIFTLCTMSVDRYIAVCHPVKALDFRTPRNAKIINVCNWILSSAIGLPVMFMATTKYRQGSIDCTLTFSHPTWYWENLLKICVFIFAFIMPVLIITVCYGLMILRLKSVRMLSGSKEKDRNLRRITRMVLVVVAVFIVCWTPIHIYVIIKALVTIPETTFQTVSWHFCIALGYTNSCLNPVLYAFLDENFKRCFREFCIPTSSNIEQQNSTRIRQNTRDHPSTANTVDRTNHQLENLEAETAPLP
Sequence of Kappa-type opioid receptor (P41145 whole entry): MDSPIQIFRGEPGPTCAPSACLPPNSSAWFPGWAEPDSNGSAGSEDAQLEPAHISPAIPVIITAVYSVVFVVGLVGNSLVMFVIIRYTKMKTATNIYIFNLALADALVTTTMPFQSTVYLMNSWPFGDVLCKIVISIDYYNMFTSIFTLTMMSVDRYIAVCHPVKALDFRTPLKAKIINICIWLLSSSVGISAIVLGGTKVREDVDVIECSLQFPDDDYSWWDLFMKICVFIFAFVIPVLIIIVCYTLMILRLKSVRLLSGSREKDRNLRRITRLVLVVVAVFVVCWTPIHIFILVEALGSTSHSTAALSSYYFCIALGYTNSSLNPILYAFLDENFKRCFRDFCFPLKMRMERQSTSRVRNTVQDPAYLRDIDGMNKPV

Structure (SMILES): C=Cc1c(-c2ccccc2)nn(CCCC)c(=O)c1N
- Ki [1]: > 10 µM
- Ki (Mu-type opioid receptor): > 10 µM
- Ki [2]: > 10 µM

Structure (SMILES): C=Cc1c(-c2ccccc2)nn(C)c(=O)c1NCCc1ccccc1
- ED50 (Mus musculus): 89.4 mg/kg
